System: HEK-293T
Assay: Multiplex assay against HEK293T
Format: toxicity, cell-based
Settings: human
Procedure, shortened: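 With compound added, live cells were imaged on a CQ1 microscope at 37°C and 5% CO2; staining with Hoechst33342, BioTracker Green Microtubule Cytoskeleton Dye, MitoTracker Red and Annexin V Alexa Fluor 680 had been done at seeding. The CellPathfinder machine-learning gating scheme split cells into Hoechst high-intensity objects or normal cells, normal cells into healthy, pyknosed or fragmented nuclei, and pyknosed cells into mitotic or apoptotic. The tubulin, mitochondrial-mass and membrane-permeability phenotypes are per cents of healthy-nucleus cells.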

[1] = 12 h, 1 µM, compound concentration 1 uM, replicate 1
[2] = 12 h, 1 µM, compound concentration 1 uM, replicate 2
[3] = 12 h, 10 µM, compound concentration 10 uM, replicate 1
[4] = 12 h, 10 µM, compound concentration 10 uM, replicate 2
[5] = 24 h, 1 µM, compound concentration 1 uM, replicate 1
[6] = 24 h, 1 µM, compound concentration 1 uM, replicate 2
[7] = 24 h, 10 µM, compound concentration 10 uM, replicate 1
[8] = 24 h, 10 µM, compound concentration 10 uM, replicate 2
[9] = 48 h, 1 µM, compound concentration 1 uM, replicate 1
[10] = 48 h, 1 µM, compound concentration 1 uM, replicate 2
[11] = 48 h, 10 µM, compound concentration 10 uM, replicate 1
[12] = 48 h, 10 µM, compound concentration 10 uM, replicate 2

## Oc1c(CN2CCN(c3ccccn3)CC2)cc(Cl)c2cccnc12
[1]
  Population Apoptotic (%): 30%
  Population Fragmented Nuclei (%): 6%
  Population Healthy Nuclei (%): 83%
  Population Hoechst High Intensity Objects (%): 7%
  Population Membrane Permeable-Phenotype (%): 0%
  Population Mitochondria Different-Phenotype (%): 44%
  Population Mitotic Cells (%): 70%
  Population Normal (%): 92%
  Population Pyknosed Nuclei (%): 10%
  Population Tubulin-Different-Phenotype (%): 34%
  Total Cell Count: 424
[2]
  Population Apoptotic (%): 45%
  Population Fragmented Nuclei (%): 5%
  Population Healthy Nuclei (%): 80%
  Population Mitochondria Different-Phenotype (%): 59%
  Population Mitotic Cells (%): 54%
  Population Pyknosed Nuclei (%): 13%
  Population Tubulin-Different-Phenotype (%): 20%
  Total Cell Count: 354
[3]
  Population Apoptotic (%): 71%
  Population Fragmented Nuclei (%): 16%
  Population Healthy Nuclei (%): 64%
  Population Hoechst High Intensity Objects (%): 11%
  Population Membrane Permeable-Phenotype (%): 0%
  Population Mitochondria Different-Phenotype (%): 64%
  Population Mitotic Cells (%): 28%
  Population Normal (%): 88%
  Population Pyknosed Nuclei (%): 18%
  Population Tubulin-Different-Phenotype (%): 20%
  Total Cell Count: 197
[4]
  Population Apoptotic (%): 73%
  Population Fragmented Nuclei (%): 18%
  Population Healthy Nuclei (%): 69%
  Population Hoechst High Intensity Objects (%): 6%
  Population Mitochondria Different-Phenotype (%): 70%
  Population Mitotic Cells (%): 26%
  Population Normal (%): 93%
  Population Pyknosed Nuclei (%): 12%
  Population Tubulin-Different-Phenotype (%): 32%
  Total Cell Count: 327
[5]
  Population Apoptotic (%): 34%
  Population Fragmented Nuclei (%): 6%
  Population Healthy Nuclei (%): 84%
  Population Hoechst High Intensity Objects (%): 3%
  Population Membrane Permeable-Phenotype (%): 0%
  Population Mitochondria Different-Phenotype (%): 22%
  Population Mitotic Cells (%): 65%
  Population Normal (%): 96%
  Population Pyknosed Nuclei (%): 9%
  Population Tubulin-Different-Phenotype (%): 23%
  Total Cell Count: 529
[6]
  Population Apoptotic (%): 33%
  Population Fragmented Nuclei (%): 7%
  Population Mitochondria Different-Phenotype (%): 40%
  Population Mitotic Cells (%): 66%
  Population Pyknosed Nuclei (%): 8%
  Population Tubulin-Different-Phenotype (%): 13%
  Total Cell Count: 427
[7]
  Population Apoptotic (%): 93%
  Population Fragmented Nuclei (%): 18%
  Population Healthy Nuclei (%): 65%
  Population Hoechst High Intensity Objects (%): 13%
  Population Membrane Permeable-Phenotype (%): 1%
  Population Mitochondria Different-Phenotype (%): 65%
  Population Mitotic Cells (%): 6%
  Population Normal (%): 86%
  Population Pyknosed Nuclei (%): 15%
  Population Tubulin-Different-Phenotype (%): 19%
  Total Cell Count: 227
[8]
  Population Apoptotic (%): 81%
  Population Fragmented Nuclei (%): 21%
  Population Healthy Nuclei (%): 63%
  Population Hoechst High Intensity Objects (%): 7%
  Population Mitochondria Different-Phenotype (%): 78%
  Population Mitotic Cells (%): 18%
  Population Normal (%): 92%
  Population Tubulin-Different-Phenotype (%): 34%
  Total Cell Count: 354
[9]
  Population Apoptotic (%): 29%
  Population Fragmented Nuclei (%): 12%
  Population Healthy Nuclei (%): 80%
  Population Hoechst High Intensity Objects (%): 3%
  Population Membrane Permeable-Phenotype (%): 0%
  Population Mitochondria Different-Phenotype (%): 22%
  Population Mitotic Cells (%): 70%
  Population Normal (%): 96%
  Population Pyknosed Nuclei (%): 6%
  Population Tubulin-Different-Phenotype (%): 16%
  Total Cell Count: 689
[10]
  Population Apoptotic (%): 31%
  Population Fragmented Nuclei (%): 10%
  Population Healthy Nuclei (%): 83%
  Population Mitochondria Different-Phenotype (%): 17%
  Population Mitotic Cells (%): 68%
  Population Pyknosed Nuclei (%): 5%
  Population Tubulin-Different-Phenotype (%): 10%
  Total Cell Count: 518
[11]
  Population Apoptotic (%): 83%
  Population Fragmented Nuclei (%): 23%
  Population Healthy Nuclei (%): 44%
  Population Hoechst High Intensity Objects (%): 25%
  Population Membrane Permeable-Phenotype (%): 0%
  Population Mitochondria Different-Phenotype (%): 60%
  Population Mitotic Cells (%): 16%
  Population Normal (%): 74%
  Population Pyknosed Nuclei (%): 31%
  Population Tubulin-Different-Phenotype (%): 30%
  Total Cell Count: 204
[12]
  Population Apoptotic (%): 94%
  Population Fragmented Nuclei (%): 28%
  Population Healthy Nuclei (%): 49%
  Population Hoechst High Intensity Objects (%): 14%
  Population Mitochondria Different-Phenotype (%): 81%
  Population Mitotic Cells (%): 5%
  Population Normal (%): 85%
  Population Pyknosed Nuclei (%): 22%
  Population Tubulin-Different-Phenotype (%): 42%
  Total Cell Count: 295

Source: ChEMBL document CHEMBL5058577, “EUbOPEN Chemogenomics Library 2 (Multiplex)” (2022)
